Many of the other results were omitted from the sample, so hits are more common in it than they were.
S1P4 agonist: human S1P4 receptor agonism | hit rate 0.35% among 220,000 | S1P4-expressing cell line, agonist reporter assay | O95977 | activation, % at 4.98 µM; in the data active = activation above about 11%
MDM2 E3 inh: blocks human Mdm2 ubiquitin ligase activity | AID 1230 | cell-based MDM2 ubiquitination luciferase reporter, 2 h; 0 = plate control, 100 = twice control, blank-subtracted | hit rate 0.11% among 210,000 | signal enhancement, % at 5 µM;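 active = signal enhancement of 30% or more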;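 note: luminescence tracks abundance of the self-degrading MDM2-luciferase fusion protein; higher signal means inhibition of MDM2 E3 ligase activity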
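Material: Stable MDM2–luciferase fusion reporter cells | Amount: 2000 cells seeded into each well | Dosing: One concentration, 5 µM, with 0.2% DMSO | Incubation: 4 h cell settling then 2 h compound exposure, 37 °C | Measured by: Luciferase luminescence | Read-out basis: % enhancement relative to plate controls after blank subtraction | Benchmarks: Control and blank well means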
S1P4 antagonist: human S1P4 receptor antagonism; O95977; S1P4-expressing cells, antagonist mode, reporter read-out; inhibition, % at 4.98 µM; hit rate 0.26% among 220,000; AID 1510; in the data active = inhibition above about 29%
L major viab: reduces viability of Leishmania major promastigotes; inhibition, % at 10 µM; resazurin fluorescence viability; hit rate 9% among 200,000; AID 1063; in the data active = inhibition above about 50%;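 note: promastigotes grown with compound for 44 hours at 28 °C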
S1P3 antag: S1P3 (human) receptor antagonism | Q99500 | inhibition, % at 4.98 µM | hit rate 0.27% among 170,000 | CHO S1P3 NFAT-BLA reporter, FRET fluorescence, antagonist mode;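 active = inhibition above the plate cutoff, the mean inhibition of test wells on that plate plus 3 SD, cut at about 28% in these data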;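 note: cells challenged with S1P at its EC80 of 0.8 µM; blue over green emission ratio from cleaved BLA substrate after 4 h stimulation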
Target sequence (Q99500 whole entry, looked up): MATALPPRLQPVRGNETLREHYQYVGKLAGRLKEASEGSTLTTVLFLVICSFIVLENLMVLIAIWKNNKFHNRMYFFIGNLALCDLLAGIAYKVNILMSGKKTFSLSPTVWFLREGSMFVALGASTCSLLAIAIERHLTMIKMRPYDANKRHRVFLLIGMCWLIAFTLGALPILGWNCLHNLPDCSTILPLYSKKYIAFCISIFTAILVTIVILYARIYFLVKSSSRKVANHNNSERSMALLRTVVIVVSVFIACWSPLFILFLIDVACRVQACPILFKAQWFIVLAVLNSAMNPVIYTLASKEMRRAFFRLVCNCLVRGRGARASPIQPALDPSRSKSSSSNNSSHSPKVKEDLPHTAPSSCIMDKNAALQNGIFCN
Numbers stand for hits.

For CC(=O)c1cccc(NC(=O)N2CCCC2C(=O)NC2CCCCC2)c1 (stereo unspecified) the results were S1P4 agonist inactive, MDM2 E3 inh inactive, S1P4 antagonist inactive, L major viab inactive and S1P3 antag inactive.
CCOC(=O)C1CSC(CC(=O)Nc2ccc(Cl)cc2)C(=O)N1 (stereo unspecified) was read as S1P4 agonist inactive, MDM2 E3 inh inactive, S1P4 antagonist inactive, L major viab inactive and S1P3 antag inactive.
`CC1CCN(C(=O)c2[nH]cnc2C(=O)N[C@@H](C)C(=O)OCc2ccccc2)CC1` gave MDM2 E3 inh inactive.
`Cc1ccc(NC(=O)N2CCCCC2)cc1[N+](=O)[O-]` gave S1P4 agonist inactive, MDM2 E3 inh inactive, S1P4 antagonist inactive and S1P3 antag inactive.
Screening Cc1ccccc1OCc1nc(-c2ccc(NC(=O)c3cccs3)cc2)no1 returned S1P4 agonist inactive, MDM2 E3 inh inactive, S1P4 antagonist inactive, L major viab 71 and S1P3 antag inactive.
`CN(Cc1ccccc1)c1nc2c(c(=O)[nH]c(=O)n2C)n1CCCc1ccccc1` gave S1P4 agonist inactive, MDM2 E3 inh inactive, S1P4 antagonist inactive, L major viab 53.6 and S1P3 antag inactive.
`O=C(OCC(=O)C12CC3CC(CC(C3)C1)C2)c1cccnc1Cl` gave S1P4 agonist inactive, MDM2 E3 inh inactive, S1P4 antagonist inactive, L major viab 60.3 and S1P3 antag inactive.
Screening CCOC(=O)C1CCN(C(c2cc3ccc(C)cc3[nH]c2=O)c2nnnn2C2CCCCC2)CC1 (stereo unspecified) returned S1P4 agonist inactive, MDM2 E3 inh inactive, S1P4 antagonist inactive, L major viab 88.5 and S1P3 antag inactive.
For Clc1ccc(OCc2nnc(-c3ccccc3Br)o2)c(Cl)c1 the results were S1P4 agonist inactive, MDM2 E3 inh inactive, S1P4 antagonist inactive, L major viab inactive and S1P3 antag inactive.
`COc1cc(C(=O)N2CCN(C/C=C/c3ccccc3)CC2)cc(OC)c1OC` gave S1P4 agonist inactive, S1P4 antagonist inactive and L major viab inactive.
Screening Cc1ccc(NC(=O)CSc2nc(N)c3cc4c(nc3n2)CCCC4)cc1 returned S1P4 agonist inactive, MDM2 E3 inh inactive, S1P4 antagonist inactive, L major viab 93 and S1P3 antag inactive.
`CCCN(CCC)C1=CC(=[N+]2CCCC2)CC(C)(C)C1` gave S1P4 agonist inactive, MDM2 E3 inh inactive, S1P4 antagonist inactive, L major viab 100.1 and S1P3 antag inactive.
Screening CCc1nc(CN2CCCC(C(=O)c3ccc4c5c(cccc35)CC4)C2)c(C)[nH]1 (stereo unspecified) returned S1P4 agonist inactive, MDM2 E3 inh inactive, S1P4 antagonist inactive, L major viab 99.0 and S1P3 antag inactive.
`Cc1ccc(C(=O)Nc2ccc3cn[nH]c3c2)cc1S(=O)(=O)N1CCOCC1` gave S1P4 agonist inactive, S1P4 antagonist inactive, L major viab inactive and S1P3 antag inactive.
CC(C)C1CC(CCNCc2ccc(N(C)C)cc2)(c2ccccc2)CCO1 (stereo unspecified) was read as S1P4 agonist inactive, MDM2 E3 inh inactive, S1P4 antagonist inactive, L major viab 97.6 and S1P3 antag inactive.
CC1(C(=O)NCc2ccc(Cl)c(Cl)c2)Oc2ccccc2NC1=O (stereo unspecified) was read as S1P4 agonist inactive, MDM2 E3 inh inactive, S1P4 antagonist inactive, L major viab inactive and S1P3 antag inactive.
Screening CN(C)CCOC(C1CCCCC1)C1CCCCC1 returned S1P4 agonist inactive, MDM2 E3 inh inactive, S1P4 antagonist inactive and L major viab 50.
O=C(CSc1ccccc1)N1CCN(C(=O)c2ccco2)CC1 was read as S1P4 agonist inactive, MDM2 E3 inh inactive, S1P4 antagonist inactive, L major viab inactive and S1P3 antag inactive.
COc1ccc2[nH]c(=O)c(CN(Cc3ccco3)Cc3nnnn3Cc3ccccc3)cc2c1 was read as S1P4 agonist inactive, MDM2 E3 inh inactive, S1P4 antagonist inactive, L major viab inactive and S1P3 antag inactive.
`O=C(Cc1ccccc1)NCC(=O)OCc1ccc([N+](=O)[O-])cc1` gave S1P4 agonist inactive, MDM2 E3 inh inactive, S1P4 antagonist inactive, L major viab inactive and S1P3 antag inactive.
For COc1ccc(-c2cn3cccnc3n2)cc1NC(=O)c1cccs1 the results were S1P4 agonist inactive, MDM2 E3 inh inactive, S1P4 antagonist inactive, L major viab 97.1 and S1P3 antag inactive.
COc1cc(C)ccc1OCCOCCOc1ccccc1[N+](=O)[O-] was read as S1P4 agonist inactive, MDM2 E3 inh inactive, S1P4 antagonist inactive, L major viab inactive and S1P3 antag inactive.

Screening results: PubChem, several laboratories
